Assay outcomes (PubChem)
PKA-R1A activ = activators of PKA-R1A complex; P00514+P68181; PKA-R1A dissociation, Cy5-IP20 fluorescence polarization; scaled: DMSO 0%, 113 µM cGMP 100%; activation, % at 11.4 µM; actives 0.083% (n = 340,000); AID 504707;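 active = percent activation above the mean of all tested compounds plus 3 SD, cut at about 19% in these data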;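 note: higher means more PKAc released from R1A so a rise in polarization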
CXCR6 block = inhibitors of human CXCR6 receptor; O00574; CHO-K1 PathHunter CXCR6 beta-arrestin, luminescence; inhibition, % at 20 µM; actives 0.36% (n = 360,000); AID 602244; in the data active = inhibition above about 34%, passing the limit was not always enough;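 note: antagonist mode with CXCL16 agonist at 10 nM final; 0% = 10 nM CXCL16 with DMSO and 100% = unstimulated wells without agonist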
PKA-R2B activ = activators of human PKA-R2B complex; P22694+P31323; PKA-R2B holoenzyme dissociation, Cy5-IP20 fluorescence polarization; R2B truncated from residue 108, S112A mutant; 0% DMSO only, 100% 113 µM cGMP; activation, % at 11.4 µM; actives 0.079% (n = 340,000); AID 504700;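 active = activation above a cutoff set at the mean over all compounds plus 3 SD, cut at about 18% in these data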;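 note: higher means more holoenzyme dissociation and a rise in polarization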
CCR6 antagonist = CCR6 (human) receptor antagonism; P51684; CHO-K1 CCR6 PathHunter beta-arrestin, luminescence, CCL20-stimulated; inhibition, % at 20 µM; actives 0.49% (n = 340,000); AID 493098;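 active = compounds whose inhibition of the agonist-driven luminescence signal at 20 µM reaches about 50%, limit read from the data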;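 note: cells stimulated with CCL20 at 14 nM final; plate controls were DMSO with CCL20 for no effect and DMSO without agonist for full effect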
APJ agonist = activates the human apelin receptor APJ; actives 0.11% (n = 330,000); CHO-K1 APJ PathHunter beta-arrestin, luminescence; 0% DMSO wells, 100% apelin; activation, % at 20 µM; P35414;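 active = activation more than six SD over the plate average, tested at 20 µM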;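 note: 0% = DMSO alone and 100% = apelin-13 at 10 nM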
Target sequence (P35414 whole entry, looked up): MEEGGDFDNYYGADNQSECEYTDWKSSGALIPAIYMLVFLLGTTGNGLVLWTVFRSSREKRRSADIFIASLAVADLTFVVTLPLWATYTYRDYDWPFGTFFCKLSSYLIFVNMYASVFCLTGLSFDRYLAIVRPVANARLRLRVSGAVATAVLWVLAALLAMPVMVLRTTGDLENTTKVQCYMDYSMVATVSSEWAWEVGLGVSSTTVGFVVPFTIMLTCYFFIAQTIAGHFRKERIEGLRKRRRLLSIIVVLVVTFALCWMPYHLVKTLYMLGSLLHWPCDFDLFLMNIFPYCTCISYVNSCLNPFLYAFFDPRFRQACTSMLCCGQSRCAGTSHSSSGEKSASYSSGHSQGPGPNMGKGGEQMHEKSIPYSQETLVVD
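Material: engineered CHO-K1 APJ arrestin reporter cells; amount: 1000 CHO-K1 reporter cells seeded per well; incubation: compound stimulation 90 min at 25 °C, detection 60 min; signal: luminescent beta-gal fragment complementation, chemiluminescent substrate; read-out basis: APJ agonist activity; controls: DMSO-only wells as negative, 10 nM Apelin-13 as positive control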
APJ antagonist = APJ receptor antagonism; CHO-K1 APJ beta-arrestin complementation, luminescence; inhibition, % at 20 µM; P35414; actives 0.32% (n = 330,000); AID 2521;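 active = inhibition above about 40% at 20 µM, limit read from the data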;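 note: cells challenged with 10 nM apelin-13 agonist together with compound; plate controls were apelin-13 plus DMSO wells for no effect and DMSO wells lacking apelin-13 for full effect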
* marks the source's active call; other numbers are inactive results. Most compounds without a hit are left out; they make up all but 0.88% or so of the library.

For O=C(Cn1cc(COc2ccc(Br)cc2[N+](=O)[O-])nn1)c1ccc(O)cc1 the results were PKA-R1A activ -4.3, CXCR6 block 19.4, PKA-R2B activ 4.5 and CCR6 antagonist 29.8.
Screening C[C@@H](c1ccccc1)N1C[C@@H](COCc2ccccc2)Oc2cc(N3CC[C@H](O)C3)ccc2S1(=O)=O returned CXCR6 block 4.6.
CC1(C(=O)NS(=O)(=O)Cc2ccccc2C(F)(F)F)CCN1C(=O)Cc1cccs1 (stereo not given) was read as CXCR6 block -7.5.
For Oc1ccc(N=Nc2ccc3c(c2)OCCO3)c(O)c1 the results were PKA-R1A activ -2.6, CXCR6 block 24.7, PKA-R2B activ -11.5, CCR6 antagonist 39.1, APJ agonist -4.3 and APJ antagonist 11.7.
`Cn1c(N=Nc2ccc(N3CCOCC3)cc2)[n+](C)c2ccccc21` gave PKA-R1A activ 2.6, CXCR6 block 54.2*, PKA-R2B activ -7.1 and CCR6 antagonist 63.0*.
`CCOC(=O)[C@]12CCC=C1N(Cc1ccccc1)C(=O)[C@H](CC(=O)N1CCOCC1)C2` gave CXCR6 block -4.8.
For COc1ccc(S(=O)(=O)N2CCC(C(=O)NCc3cccs3)CC2)cc1 the results were PKA-R1A activ -15.9, CXCR6 block -5.2, PKA-R2B activ -8.9, CCR6 antagonist 6.6, APJ agonist -4.4 and APJ antagonist 9.3.
Screening O=C/C(=C\Nc1ccc(Cl)cn1)c1nc2cc(Cl)ccc2o1 returned PKA-R1A activ -0.2, CXCR6 block -3.3, PKA-R2B activ -2.7, CCR6 antagonist -11.7, APJ agonist -4.9 and APJ antagonist 14.9.
`CCn1nc([N+](=O)[O-])c(C(C#N)c2nc3cc(C(F)(F)F)ccc3s2)c(Cl)c1=O` (stereo not given) gave PKA-R1A activ 4.4, CXCR6 block 38.2, PKA-R2B activ -14.7, CCR6 antagonist 52.3*, APJ agonist -11.0 and APJ antagonist 55.6*.
COc1ccc(/C=C2\SC(=N)N(c3nccs3)C2=O)cc1OC was read as PKA-R1A activ 3.0, CXCR6 block 39.0, PKA-R2B activ 4.0, CCR6 antagonist 59.4*, APJ agonist -3.6 and APJ antagonist 20.4.
Screening Cc1ccc(N=C2C(=O)Nc3ccc(C)c(Br)c32)cc1 returned PKA-R1A activ -3.9, CXCR6 block 35.5, PKA-R2B activ -8.5, CCR6 antagonist 99.2*, APJ agonist -8.6 and APJ antagonist 5.2.
Screening CN1C(=O)/C(=C/c2ccc(O)c([N+](=O)[O-])c2)NC1=S returned PKA-R1A activ -1.6, CXCR6 block 23.8, PKA-R2B activ 3.6, CCR6 antagonist 48.3, APJ agonist -10.2 and APJ antagonist 44.8*.
`COc1ccc(C)cc1N=Nc1ccc(O)c2ncccc12` gave PKA-R1A activ 1.9, CXCR6 block 31.8, PKA-R2B activ 4.7 and CCR6 antagonist 49.5.
For COCCN1C(=O)COc2ccccc2C1C(=O)Nc1ccc2c(c1)OCCO2 (stereo not given) the results were CXCR6 block -3.7.
O=C1/C(=C/c2ccc(O)cc2)SC(=S)N1CC1CCCO1 (stereo not given) was read as PKA-R1A activ 2.3, CXCR6 block 37.4, PKA-R2B activ -8.3, CCR6 antagonist 44.4, APJ agonist -8.6 and APJ antagonist 49.0*.
CC1(C)C2CC[C@]3(C)C(CC=C4[C@@H]5C[C@@](C)(CO)[C@@H]6C[C@@]5(CC[C@]43C)C(=O)O6)[C@@]2(C)CC[C@@H]1O (stereo not given in full) was read as CCR6 antagonist 56.1*, APJ agonist 0.3 and APJ antagonist 12.7.
`COCCCNC(=O)CCn1c(=O)c2ccccc2n(Cc2cccc([N+](=O)[O-])c2)c1=O` gave PKA-R1A activ -9.9, CXCR6 block 14.6, PKA-R2B activ -5.6, CCR6 antagonist 38.1, APJ agonist -2.5 and APJ antagonist 36.4.
Cc1ccc(-c2csc3nc4c5ccccc5c(NCCCN(C)C)nn4c(=O)c23)cc1 was read as PKA-R1A activ 2.6, CXCR6 block 0.8, PKA-R2B activ -3.7, CCR6 antagonist 21.1, APJ agonist 11.2* and APJ antagonist 13.6.
`COc1ccc2[nH]c3c4c(ccc3c2c1)C(=O)C=CC4=O` gave PKA-R1A activ 5.4, CXCR6 block 30.0, PKA-R2B activ 1.2, CCR6 antagonist 61.1*, APJ agonist 2.8 and APJ antagonist 21.0.
Screening CCCCC[C@@H](C)N1C[C@H](COCc2ccccc2)Oc2cc(N3CCC[C@@H]3CO)ccc2S1(=O)=O returned CXCR6 block 4.9.
Screening Nc1ccccc1N=Nc1ccccc1N returned PKA-R1A activ 3.1, CXCR6 block 15.7, PKA-R2B activ 0.3, CCR6 antagonist 26.2, APJ agonist -3.5 and APJ antagonist 24.6.
Screening O=[N+]([O-])c1ccc(NN=Cc2cc(Br)ccc2O)nc1 returned PKA-R1A activ -10.2, CXCR6 block 32.2, PKA-R2B activ 0.0 and CCR6 antagonist 66.7*.
For Cc1ccnc(N2C(=O)c3cccc4c([N+](=O)[O-])ccc(c34)C2=O)c1 the results were PKA-R1A activ 5.3, CXCR6 block 41.9*, PKA-R2B activ 3.5, CCR6 antagonist 49.7, APJ agonist -0.8 and APJ antagonist -11.5.
For O[C@@H]1CN(C2CCN(Cc3ccccc3)CC2)CC[C@H]1N1CCCCCC1 the results were PKA-R1A activ -6.3, CXCR6 block 0.9, PKA-R2B activ 2.6 and CCR6 antagonist 2.2.
`O=C(Cn1nc(C(F)F)cc1C(F)F)NNC(=S)Nc1ccc([N+](=O)[O-])cc1` gave PKA-R1A activ -5.9, CXCR6 block 23.6, PKA-R2B activ 3.6, CCR6 antagonist 47.9, APJ agonist -7.6 and APJ antagonist 48.7*.
`CCOC(=O)Cc1csc(Nc2c(C)n(C)n(-c3ccccc3)c2=O)n1` gave PKA-R1A activ -16.1, CXCR6 block 9.3, PKA-R2B activ -8.2, CCR6 antagonist 69.2*, APJ agonist 0.9 and APJ antagonist 11.4.
`Cc1ccc(-c2nn(-c3ccccc3)cc2C=C2C(=O)CC(C)(C)CC2=O)cc1` gave PKA-R1A activ -4.0, CXCR6 block -14.4, PKA-R2B activ 2.6, CCR6 antagonist -25.8, APJ agonist 5.5 and APJ antagonist -15.0.
CCOc1ccccc1-c1c2cc(O)c(=O)cc-2oc2cc(O)c(O)cc12 was read as PKA-R1A activ -8.6, CXCR6 block 27.2, PKA-R2B activ -1.1 and CCR6 antagonist 56.0*.
`O=c1cc(-c2c(F)c(F)c(F)c(F)c2F)oc2c(F)c(F)c(F)c(F)c12` gave APJ agonist -0.3 and APJ antagonist 51.6*.
For COc1cc(C(C#N)N2N=C(c3ccccc3)CC2c2ccccc2)ccc1O (stereo not given) the results were PKA-R1A activ -1.4, CXCR6 block 7.6, PKA-R2B activ -9.7, CCR6 antagonist 4.4, APJ agonist -3.6 and APJ antagonist -3.3.
